In brackets after ≈: the same amount, converted by molar mass.
How the values were obtained:
Format in all cases: functional
[1] = tested on: Escherichia coli; assay: Inhibitory concentration against purified penicillin-binding protein(PBP) 1bgamma of Escherichia coli
In short: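 PBP purified to homogeneity. IC50 from competition with dansyl-penicillin or a coumarin analogue; protein-bound fluorescence recovered by TCA precipitation and glass-fibre filtration, then read by fluorimetry after drying.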

[2] = tested on: Enterococcus durans; assay: Inhibitory concentration against purified beta-Lactam resistant PBP5 from Enterococcus durans
In short: (§1)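 PBPs purified to homogeneity. IC50 measured by competition with fluorescent dansyl-penicillin or a coumarin analogue probe. Protein-bound fluorescence determined after TCA precipitation, filtration on glass fibre filters and drying, read on a fluorimeter.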

[3] = tested on: Streptococcus pneumoniae; assay: Inhibitory concentration against purified PBP2x from Streptococcus pneumoniae; in short: as §1
[4] = tested on: Streptococcus pneumoniae; assay: Inhibitory concentration against purified cephalosporin-resistant PBP2x.505 from Streptococcus pneumoniae; in short: as §1
[5] = tested on: Streptococcus pneumoniae; assay: Inhibitory concentration against purified cephalosporin-resistant PBP2x.604 from Streptococcus pneumoniae; in short: as §1
[6] = tested on: Staphylococcus epidermidis; assay: Inhibitory concentration against purified beta-Lactam-resistant PBP2 from Staphylococcus epidermidis; in short: as §1
[7] = tested on: Citrobacter freundii; assay: In vitro minimum inhibitory concentration required to produce antibacterial activity against Citrobacter freundii 902
In short: (§2)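 Two-fold agar dilution on Mueller-Hinton agar. Overnight broth cultures diluted in fresh broth to […]; 10⁴ CFU/spot applied by inoculating apparatus onto plates with graded drug concentrations. Incubated 18 h at 37 °C; MIC taken as the lowest concentration giving complete growth inhibition.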

[8] = tested on: Escherichia coli; assay: In vitro minimum inhibitory concentration required to produce antibacterial activity against Escherichia coli 25922; in short: as §2
[9] = tested on: Enterococcus faecalis; assay: In vitro minimum inhibitory concentration required to produce antibacterial activity against Enterococcus faecalis ATCC 29212; in short: as §2
[10] = tested on: Enterobacter cloacae; assay: In vitro minimum inhibitory concentration required to produce antibacterial activity against Enterobacter cloacae 908SSI; in short: as §2
[11] = tested on: Pseudomonas aeruginosa; assay: In vitro minimum inhibitory concentration required to produce antibacterial activity against Pseudomonas aeruginosa ATCC 27853; in short: as §2
[12] = tested on: Staphylococcus aureus; assay: In vitro minimum inhibitory concentration required to produce antibacterial activity against Staphylococcus aureus 743 MRSA; in short: as §2
[13] = tested on: Staphylococcus aureus; assay: In vitro minimum inhibitory concentration required to produce antibacterial activity against Staphylococcus aureus 887MSSA; in short: as §2
[14] = tested on: Streptococcus pneumoniae; assay: In vitro minimum inhibitory concentration required to produce antibacterial activity against Streptococcus pneumoniae 1/37(pen r); in short: as §2
[15] = tested on: Streptococcus pneumoniae; assay: Minimum inhibitory concentration for antibacterial activity against Streptococcus pneumoniae Q19 (pen s); in short: as §2

SMILES | IC50 [1] | IC50 [2] | IC50 [3] | IC50 [4] | IC50 [5] | IC50 [6] | MIC [7] | MIC [8] | MIC [9] | MIC [10] | MIC [11] | MIC [12] | MIC [13] | MIC [14] | MIC [15]
C[C@@H](O)[C@H]1C(=O)N2C(C(=O)O)=C(SCCNC=N)C[C@H]12 [IMIPENEM ANHYDROUS] | 10 nM | > 1 mM | 500 nM | 500 nM | 5.3 µM | > 1 mM |  |  |  |  |  |  |  |  | 
C=CC1=C(C(=O)O)N2C(=O)[C@@H](NC(=O)/C(=N\O)c3csc(N)n3)[C@H]2SC1 |  |  |  |  |  |  | 8 µg/mL (≈ 20.2 µM) | 0.25 µg/mL (≈ 0.632 µM) | 16 µg/mL (≈ 40.5 µM) | 16 µg/mL (≈ 40.5 µM) | > 32 µg/mL | 16 µg/mL (≈ 40.5 µM) | 0.5 µg/mL (≈ 1.26 µM) | 4 µg/mL (≈ 10.1 µM) | 0.25 µg/mL (≈ 0.632 µM)
Cc1cc(N2CC/C(=C\C3=C(C(=O)O)N4C(=O)[C@@H](NC(=O)/C(=N\O)c5csc(N)n5)[C@H]4SC3)C2=O)no1 |  |  |  |  |  |  | 0.12 µg/mL (≈ 0.22 µM) | 0.12 µg/mL (≈ 0.22 µM) | 0.25 µg/mL (≈ 0.458 µM) | 0.5 µg/mL (≈ 0.916 µM) | > 32 µg/mL | 8 µg/mL (≈ 14.7 µM) | 1 µg/mL (≈ 1.83 µM) | 2 µg/mL (≈ 3.67 µM) | 0.12 µg/mL (≈ 0.22 µM)
C=CCO/N=C(\C(=O)N[C@@H]1C(=O)N2C(C(=O)O)=C(/C=C3\CCN(CC(F)(F)F)C3=O)CS[C@H]12)c1csc(N)n1 |  |  |  |  |  |  | 2 µg/mL (≈ 3.41 µM) | 1 µg/mL (≈ 1.7 µM) | 32 µg/mL (≈ 54.6 µM) | 4 µg/mL (≈ 6.82 µM) | 8 µg/mL (≈ 13.6 µM) | 4 µg/mL (≈ 6.82 µM) | 4 µg/mL (≈ 6.82 µM) | 0.5 µg/mL (≈ 0.852 µM) | ≤ 0.06 µg/mL
CO/N=C(\C(=O)N[C@@H]1C(=O)N2C(C(=O)O)=C(/C=C3\CCN(CC(F)(F)F)C3=O)CS[C@H]12)c1csc(N)n1 |  |  |  |  |  |  | 0.25 µg/mL (≈ 0.446 µM) | 0.25 µg/mL (≈ 0.446 µM) | > 32 µg/mL | 1 µg/mL (≈ 1.78 µM) | 8 µg/mL (≈ 14.3 µM) | 8 µg/mL (≈ 14.3 µM) | 8 µg/mL (≈ 14.3 µM) | 0.5 µg/mL (≈ 0.892 µM) | ≤ 0.03 µg/mL
C=CCN1CC/C(=C\C2=C(C(=O)O)N3C(=O)[C@@H](NC(=O)/C(=N\O)c4csc(N)n4)[C@H]3SC2)C1=O |  |  |  |  |  |  | ≤ 0.06 µg/mL | ≤ 0.06 µg/mL | 1 µg/mL (≈ 1.98 µM) | 0.25 µg/mL (≈ 0.495 µM) | 16 µg/mL (≈ 31.7 µM) | 16 µg/mL (≈ 31.7 µM) | 1 µg/mL (≈ 1.98 µM) | 1 µg/mL (≈ 1.98 µM) | ≤ 0.06 µg/mL
Nc1nc(/C(=N/O)C(=O)N[C@@H]2C(=O)N3C(C(=O)O)=C(/C=C4\CCN(c5cccnc5)C4=O)CS[C@H]23)cs1 |  |  |  |  |  |  | ≤ 0.12 µg/mL | ≤ 0.12 µg/mL | 0.5 µg/mL (≈ 0.923 µM) | ≤ 0.12 µg/mL | 16 µg/mL (≈ 29.5 µM) | 8 µg/mL (≈ 14.8 µM) | 1 µg/mL (≈ 1.85 µM) | 2 µg/mL (≈ 3.69 µM) | 0.12 µg/mL (≈ 0.222 µM)
Nc1nc(/C(=N/O)C(=O)N[C@@H]2C(=O)N3C(C(=O)O)=C(/C=C4\CCN(c5ccc(O)c(O)c5)C4=O)CS[C@H]23)cs1 |  |  |  |  |  |  | 0.12 µg/mL (≈ 0.21 µM) | 0.25 µg/mL (≈ 0.437 µM) | 0.5 µg/mL (≈ 0.873 µM) | 0.25 µg/mL (≈ 0.437 µM) | 32 µg/mL (≈ 55.9 µM) | 16 µg/mL (≈ 27.9 µM) | 2 µg/mL (≈ 3.49 µM) | 2 µg/mL (≈ 3.49 µM) | ≤ 0.06 µg/mL
Nc1nc(/C(=N/O)C(=O)N[C@@H]2C(=O)N3C(C(=O)O)=C(/C=C4\CCN(CC5CC5)C4=O)CS[C@H]23)cs1 |  |  |  |  |  |  | 0.12 µg/mL (≈ 0.231 µM) | 0.12 µg/mL (≈ 0.231 µM) | 1 µg/mL (≈ 1.93 µM) | 0.25 µg/mL (≈ 0.482 µM) | 16 µg/mL (≈ 30.9 µM) | 16 µg/mL (≈ 30.9 µM) | 1 µg/mL (≈ 1.93 µM) | 1 µg/mL (≈ 1.93 µM) | 0.03 µg/mL (≈ 0.0579 µM)
Nc1nc(/C(=N/O)C(=O)N[C@@H]2C(=O)N3C(C(=O)O)=C(/C=C4\CCN(Cc5nn[nH]n5)C4=O)CS[C@H]23)cs1 |  |  |  |  |  |  | 2 µg/mL (≈ 3.66 µM) | 0.25 µg/mL (≈ 0.457 µM) | 16 µg/mL (≈ 29.3 µM) | 16 µg/mL (≈ 29.3 µM) | > 32 µg/mL | 32 µg/mL (≈ 58.5 µM) | 8 µg/mL (≈ 14.6 µM) | 2 µg/mL (≈ 3.66 µM) | 0.12 µg/mL (≈ 0.22 µM)
Nc1nc(/C(=N/O)C(=O)N[C@@H]2C(=O)N3C(C(=O)O)=C(/C=C4\CCN(O)C4=O)CS[C@H]23)cs1 |  |  |  |  |  |  | 0.5 µg/mL (≈ 1.04 µM) | ≤ 0.06 µg/mL | 4 µg/mL (≈ 8.32 µM) | 16 µg/mL (≈ 33.3 µM) | 8 µg/mL (≈ 16.6 µM) | 16 µg/mL (≈ 33.3 µM) | 1 µg/mL (≈ 2.08 µM) | 4 µg/mL (≈ 8.32 µM) | 0.06 µg/mL (≈ 0.125 µM)
COc1cccc(N2CC/C(=C\C3=C(C(=O)O)N4C(=O)[C@@H](NC(=O)/C(=N\O)c5csc(N)n5)[C@H]4SC3)C2=O)c1 |  |  |  |  |  |  | 0.5 µg/mL (≈ 0.876 µM) | 0.5 µg/mL (≈ 0.876 µM) | 0.5 µg/mL (≈ 0.876 µM) | 1 µg/mL (≈ 1.75 µM) | > 32 µg/mL | 8 µg/mL (≈ 14 µM) | 1 µg/mL (≈ 1.75 µM) | 0.5 µg/mL (≈ 0.876 µM) | ≤ 0.06 µg/mL
Nc1nc(/C(=N/O)C(=O)N[C@@H]2C(=O)N3C(C(=O)O)=C(/C=C4\CCCN(c5ccccc5)C4=O)CS[C@H]23)cs1 |  |  |  |  |  |  | 1 µg/mL (≈ 1.8 µM) | 1 µg/mL (≈ 1.8 µM) | 8 µg/mL (≈ 14.4 µM) | 4 µg/mL (≈ 7.21 µM) | > 32 µg/mL | 32 µg/mL (≈ 57.7 µM) | 2 µg/mL (≈ 3.61 µM) | 4 µg/mL (≈ 7.21 µM) | 0.12 µg/mL (≈ 0.216 µM)
Nc1nc(/C(=N/OCCF)C(=O)N[C@@H]2C(=O)N3C(C(=O)O)=C(/C=C4\CCN(CC(F)(F)F)C4=O)CS[C@H]23)cs1 |  |  |  |  |  |  | 1 µg/mL (≈ 1.69 µM) | 0.5 µg/mL (≈ 0.844 µM) | 32 µg/mL (≈ 54 µM) | 2 µg/mL (≈ 3.38 µM) | 8 µg/mL (≈ 13.5 µM) | 16 µg/mL (≈ 27 µM) | 4 µg/mL (≈ 6.75 µM) | 1 µg/mL (≈ 1.69 µM) | ≤ 0.06 µg/mL
Nc1nc(/C(=N/O)C(=O)N[C@@H]2C(=O)N3C(C(=O)O)=C(/C=C4\CCN(CC(=O)O)C4=O)CS[C@H]23)cs1 |  |  |  |  |  |  | 2 µg/mL (≈ 3.83 µM) | 0.12 µg/mL (≈ 0.23 µM) | 8 µg/mL (≈ 15.3 µM) | 8 µg/mL (≈ 15.3 µM) | > 32 µg/mL | > 32 µg/mL | 16 µg/mL (≈ 30.6 µM) | 2 µg/mL (≈ 3.83 µM) | 0.12 µg/mL (≈ 0.23 µM)
CC(C)CO/N=C(\C(=O)N[C@@H]1C(=O)N2C(C(=O)O)=C(/C=C3\CCN(CC(F)(F)F)C3=O)CS[C@H]12)c1csc(N)n1 |  |  |  |  |  |  | 4 µg/mL (≈ 6.64 µM) | 2 µg/mL (≈ 3.32 µM) | 16 µg/mL (≈ 26.6 µM) | 4 µg/mL (≈ 6.64 µM) | 16 µg/mL (≈ 26.6 µM) | 4 µg/mL (≈ 6.64 µM) | 8 µg/mL (≈ 13.3 µM) | 1 µg/mL (≈ 1.66 µM) | ≤ 0.06 µg/mL
Nc1nc(/C(=N/O)C(=O)N[C@@H]2C(=O)N3C(C(=O)O)=C(/C=C4\CCN(c5ccc(O)cc5)C4=O)CS[C@H]23)cs1 |  |  |  |  |  |  | ≤ 0.06 µg/mL | ≤ 0.06 µg/mL | 0.5 µg/mL (≈ 0.898 µM) | 0.25 µg/mL (≈ 0.449 µM) | 4 µg/mL (≈ 7.19 µM) | 4 µg/mL (≈ 7.19 µM) | 0.5 µg/mL (≈ 0.898 µM) | 1 µg/mL (≈ 1.8 µM) | 0.12 µg/mL (≈ 0.216 µM)
Nc1nc(/C(=N/O)C(=O)N[C@@H]2C(=O)N3C(C(=O)O)=C(/C=C4/CCN(C5CC5)C4=O)CS[C@H]23)cs1 |  |  |  |  |  |  | 0.5 µg/mL (≈ 0.991 µM) | 0.5 µg/mL (≈ 0.991 µM) | 16 µg/mL (≈ 31.7 µM) | 1 µg/mL (≈ 1.98 µM) | > 32 µg/mL | 16 µg/mL (≈ 31.7 µM) | 1 µg/mL (≈ 1.98 µM) | 2 µg/mL (≈ 3.96 µM) | 0.25 µg/mL (≈ 0.495 µM)
Nc1nc(/C(=N/OC2CCCC2)C(=O)N[C@@H]2C(=O)N3C(C(=O)O)=C(/C=C4\CCN(CC(F)(F)F)C4=O)CS[C@H]23)cs1 |  |  |  |  |  |  | 4 µg/mL (≈ 6.51 µM) | 2 µg/mL (≈ 3.25 µM) | 8 µg/mL (≈ 13 µM) | 4 µg/mL (≈ 6.51 µM) | 8 µg/mL (≈ 13 µM) | 8 µg/mL (≈ 13 µM) | 4 µg/mL (≈ 6.51 µM) | 1 µg/mL (≈ 1.63 µM) | ≤ 0.06 µg/mL
